# MrgX1 PAM: positive allosteric modulators of MrgX1, primary screen, HEK293 cells, Fluo-4 calcium flux | B-score at 10 µM | hit rate 0.63% among 310,000 | FDSS; stronger effect = higher value | Mas-related G-protein coupled receptor member X1 (Homo sapiens), Q96LB2;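 active = plate-corrected calcium response at least 3 library SD above typical, normal starting fluorescence, not activating the receptor alone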;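 also: compound read alongside a low EC10 to EC30 dose of BAM8-22 agonist; peak minus trough fluorescence over baseline measured at the second addition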
# Target sequence (Q96LB2 whole entry, looked up): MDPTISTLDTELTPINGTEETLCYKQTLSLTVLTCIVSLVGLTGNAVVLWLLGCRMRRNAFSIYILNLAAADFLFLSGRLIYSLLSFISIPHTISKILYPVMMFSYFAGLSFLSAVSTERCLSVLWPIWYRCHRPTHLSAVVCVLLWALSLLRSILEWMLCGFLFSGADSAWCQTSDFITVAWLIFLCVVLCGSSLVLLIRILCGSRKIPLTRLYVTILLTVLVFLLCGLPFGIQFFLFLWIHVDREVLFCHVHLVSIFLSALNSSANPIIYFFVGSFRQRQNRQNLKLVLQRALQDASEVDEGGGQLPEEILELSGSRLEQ
# MrgX1 agonist: agonists of human MrgX1 receptor, primary screen, HEK293 cells, Fluo-4 calcium flux; hit rate 0.44% among 310,000; B-score at 10 µM; Fluo-4 calcium fluorescence, agonist mode; stronger effect = higher value; AID 588627, 2011;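 active = calcium response B-score plate-corrected fluorescence ratio at least 3 library SD, with starting fluorescence B-score inside 5 SD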
#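 System – MrgX1-expressing HEK293 cells · Incubation – cells plated overnight, dye loaded 0.5 h 37 °C, 0.5 h room temperature · Technique – kinetic Fluo-4 NW fluorescence of intracellular calcium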
# RGS4 block: RGS4 inhibitors, primary screen, cell-based, HEK293 M3R inducible RGS4, calcium flux; Fluo-4 calcium flux; stronger effect = higher value; triggered by carbachol at its EC20; Regulator of G-protein signaling 4 (Homo sapiens), P49798; B-score at 10 µM; hit rate 0.45% among 310,000;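 active = B-score, a plate-corrected calcium signal, over three deviations above library mean, with baseline fluorescence within five deviations of library mean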;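 also: RGS4 expression induced by doxycycline in cells with stable M3 receptor; B-score is computed from the integrated fluorescence ratio over baseline after carbachol; higher B-score means a larger calcium signal and so more RGS4 inhibition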
# RGS4 pot: RGS4 potentiators or activators, primary screen, cell-based, HEK293 M3R inducible RGS4, calcium flux; carbachol calcium flux Fluo4; stronger effect = lower value; B-score at 10 µM; hit rate 0.92% among 310,000; AID 463111, 2010;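 active = B-score of the integrated calcium signal more than 4 SD below the library mean, with starting fluorescence not abnormally high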;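 also: negative B-score means reduced calcium response which marks RGS4 activation or potentiation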
#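 Material: Inducible-RGS4 HEK293 cells carrying M3 receptor; also added: carbachol at ECmax as muscarinic agonist stimulus; incubation: compound preincubation 20 min at room temperature before agonist; signal: Fluo4-AM (2 µM) calcium-flux fluorescence, kinetic read; measure: integrated calcium ratio converted to B score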
# MrgX1 antag: antagonists of human MrgX1 receptor, primary screen, HEK293 cells, Fluo-4 calcium flux. Mas-related G-protein coupled receptor member X1 (Homo sapiens), Q96LB2. BAM8-22 antagonism; stronger effect = lower value. B-score at 10 µM. hit rate 1.3% among 310,000. AID 588676, 2011;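 active = calcium-response B-score plate-corrected more than 3 library SD below zero, starting fluorescence within 5 deviations, no agonist response on first addition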;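 also: peak minus trough fluorescence over baseline after final BAM8-22 challenge near maximal dose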
# * hit, by the source's call; i = inactive; . = not tested or not shown. Rows were chosen to be rich in hits. Some 3.5% of all compounds tested hit in one or more screens of this group.
SMILES,MrgX1 PAM,MrgX1 agonist,RGS4 block,RGS4 pot,MrgX1 antag
Nc1cc(=O)[nH]c(SCc2cccc3ccccc23)n1,i,i,i,i,i
Cc1ccc(S(=O)(=O)CC#CCOC(=O)c2ccc([N+](=O)[O-])cc2)cc1,i,43.3*,i,i,i
COc1ccc(C2=NN(C(=O)C(O)c3ccccc3)C(O)(C(F)(F)F)C2)cc1 (stereo not given),i,29.4*,i,i,i
Cc1ccc(N2CCN(C(=O)C3CCC(=O)N(Cc4ccc(Cl)cc4)C3)CC2)c(C)c1 (stereo not given),i,i,i,i,i
COc1ccc(-n2ccnc2)cc1,i,i,i,i,i
COc1ccc(CCNC(=O)Cn2c(=O)n(CCCC(=O)NCc3ccco3)c(=O)c3sccc32)cc1OC,6.44*,i,i,i,i
CC(Oc1ccc(Cl)cc1Cl)C(=O)Nc1ccc(N2CCN(C)CC2)cc1 (stereo not given),i,i,i,i,i
O=C(NC(=S)NNC(=O)c1ccccc1[N+](=O)[O-])c1ccccc1,9.73*,i,i,i,i
Cc1ccc(-c2nnn(CC(=O)N(c3ccc(F)cc3)C(C(=O)NC3CCCC3)c3ccco3)n2)o1 (stereo not given),i,i,i,i,i
C=CCn1c(C)cc(C(=O)CN2NS(=O)(=O)c3ccccc3C2=O)c1C,7.11*,i,i,i,i
Cc1ccc(C2Oc3ccccc3C3=C2C(c2cccs2)n2ncnc2N3)cc1 (stereo not given),i,i,i,-7.28*,i
NC1=NC(=O)C(Cc2ccc(Br)cc2)S1 (stereo not given),i,i,i,i,i
CCC1(c2ccccc2)NC(=O)N(CC(=O)Nc2cc(S(=O)(=O)N3CCCCC3)ccc2OC(C)C)C1=O (stereo not given),i,i,i,i,i
COc1ccccc1CNC(c1ccccc1)c1ccccc1,i,i,i,i,i
Cc1cc(C(=O)N2CCC(C(F)(F)F)n3nccc32)on1 (stereo not given),i,i,i,i,i
Cc1cc(=O)[nH]c(SCC(=O)Nc2ccc(F)cc2)c1C#N,i,i,i,i,i
Cc1nn(Cc2ccccc2Cl)c(C)c1C(=O)NCCN1C(=O)S/C(=C\c2ccccc2)C1=O,i,i,i,i,i
COc1cnn(-c2ccc(Br)cc2)c(=O)c1SCc1ccccc1,i,i,i,i,i
Cc1ccc(/C(O)=C2/C(=O)C(=O)N(CCCn3ccnc3)C2c2ccccn2)cc1 (stereo not given),.,.,i,i,.
O=C(Oc1ccc(/C=N/O)cc1)c1ccccc1Cl,16.2*,i,i,i,i
CC(C)C(NC(=O)c1ccccc1NC(=O)c1ccccc1)C(=O)NNC(=O)c1ccncc1 (stereo not given),i,i,i,i,i
COc1cccc(CNC(=O)CN2C(=O)COc3ccc(S(=O)(=O)N4CCCCC4)cc32)c1,i,i,i,i,i
CCCn1c(N2CCN(Cc3ccc(Cl)cc3)CC2)nc2ccccc21,i,29.7*,i,i,i
N#Cc1c(-c2ccccc2Cl)cc(-c2ccccc2)nc1Br,i,i,i,-7.34*,i
O=[N+]([O-])c1c(Nc2ccccc2O)cc(Cl)c2nonc12,i,i,i,i,-11.8*
CC1(C)CC(=O)C(C(C2=C(O)CC(C)(C)CC2=O)c2cccc(O)c2)C(=O)C1 (stereo not given),i,i,.,.,i
Cc1ccc(CNC(=O)Cn2ccc3cc(S(=O)(=O)N4CCCCCC4)ccc32)cc1,i,i,i,i,i
CSc1cccc(CN2CCCC(C(=O)Nc3cccc(-n4cccn4)c3)C2)c1 (stereo not given),i,i,i,-7.31*,i
Nc1nc2c(s1)CCc1c-2cnn1-c1ccccc1,i,33.3*,i,i,i
